Experimental data published in ChEMBL document CHEMBL1137611, “Toward potent ghrelin receptor ligands based on trisubstituted 1,2,4-triazole structure. 2. Synthesis and pharmacological in vitro and in vivo evaluations” (J Med Chem, 2007).

Key:
[1] = target: T1, Growth hormone secretagogue receptor type 1 (Homo sapiens, UniProt Q92847); assay: Activity at human GHS1a receptor expressed in CHO cells assessed as accumulation of intracellular calcium level at 10 uM relative to ghrelin; assay type: functional, cell-based
Outline: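 CHO cells transiently electroporated with hGHS-R1a, loaded 24 h later with 1 μM Fluo-4AM (1 h, 37 °C, dark), then de-esterified 30 min at room temperature. Fluorescence (ex 485/em 525 nm) recorded over 60 s, compound at 10 μM added at 15 s. Triplicates, at least two independent experiments. Response expressed as percent of maximum with 0.1 μM ghrelin.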

Rattus norvegicus [2] = species on record: Rattus norvegicus; assay: Effect on cumulative food intake per 100 g body weight of Sprague-Dawley rat at 160 ug after 2 hrs; assay type: functional
Outline: (§1)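 Young-adult male rats (125–150 g), singly housed, acclimated 1 week and trained daily for a further week. Test compound given sc at 160 μg/kg mid-morning, then returned to cages with a known amount of chow. Cumulative intake recorded at 2 or 6 h as g food/100 g body weight.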

Rattus norvegicus [3] = species on record: Rattus norvegicus; assay: Inhibition of hexarelin-stimulated cumulative food intake per 100 g body weight of Sprague-Dawley rat at 160 ug after 2 hrs; assay type: functional
Outline: (§2)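 Young-adult male rats (125–150 g), singly housed, acclimated and trained. Compound given sc at time −10 min (0, 20, 80, 160 or 320 μg/kg), then hexarelin 80 μg/kg sc at time 0. Rats returned to home cages with a known amount of chow. Cumulative intake recorded as g food/100 g body weight at 2 h and 6 h.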

Rattus norvegicus [4] = species on record: Rattus norvegicus; assay: Effect on cumulative food intake per 100 g body weight of Sprague-Dawley rat at 160 ug after 6 hrs; assay type: functional; outline: as §1
Rattus norvegicus [5] = species on record: Rattus norvegicus; assay: Inhibition of hexarelin-stimulated cumulative food intake per 100 g body weight of Sprague-Dawley rat at 160 ug after 6 hrs; assay type: functional; outline: as §2
[6] = target: T1, Growth hormone secretagogue receptor type 1; assay: Agonist activity at human GHS1a receptor expressed in CHO cells assessed as accumulation of intracellular calcium level; assay type: functional, cell-based
Outline: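 Fluo-4AM calcium assay in CHO cells transiently expressing hGHS-R1a. Fluorescence recorded at ex 485/em 525 nm over 60 s after automated addition of increasing agonist concentrations. EC50 taken from the dose-response curve.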

Rattus norvegicus [7] = assay: Inhibition of growth hormone secretion in infant Sprague-Dawley rat at 160 ug/kg, sc; assay type: functional
Outline: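 Male 10-day-old pups (~25 g), separated from dams 1 h before testing, groups of eight. Dosed sc with vehicle (DMSO, final 1:300), compound 160 μg/kg, or compound 10 min before hexarelin 80 μg/kg sc. Decapitated 15 min later; plasma GH measured by rat GH enzyme immunoassay and expressed as ng/mL against the NIDDK-rGH-RP-2 standard.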

[8] = target: T1, Growth hormone secretagogue receptor type 1; assay: Displacement of [125I]His9-ghrelin from human cloned GHS1a receptor expressed in LLC PK1 cells; assay type: cell-based
[9] = target: T1, Growth hormone secretagogue receptor type 1; assay: Antagonist activity at human GHS1a receptor expressed in CHO cells assessed as accumulation of intracellular calcium level; assay type: functional, cell-based
Rattus norvegicus [10] = assay: Inhibition of hexarelin-stimulated cumulative food intake per 100 g body weight of Sprague-Dawley rat at 20 ug/kg; assay type: functional; outline: as §2
Rattus norvegicus [11] = assay: Inhibition of hexarelin-stimulated cumulative food intake per 100 g body weight of Sprague-Dawley rat at 80 ug/kg; assay type: functional; outline: as §2
Rattus norvegicus [12] = assay: Inhibition of hexarelin-stimulated cumulative food intake per 100 g body weight of Sprague-Dawley rat at 320 ug/kg; assay type: functional; outline: as §2

T1 sequence (Q92847 whole entry): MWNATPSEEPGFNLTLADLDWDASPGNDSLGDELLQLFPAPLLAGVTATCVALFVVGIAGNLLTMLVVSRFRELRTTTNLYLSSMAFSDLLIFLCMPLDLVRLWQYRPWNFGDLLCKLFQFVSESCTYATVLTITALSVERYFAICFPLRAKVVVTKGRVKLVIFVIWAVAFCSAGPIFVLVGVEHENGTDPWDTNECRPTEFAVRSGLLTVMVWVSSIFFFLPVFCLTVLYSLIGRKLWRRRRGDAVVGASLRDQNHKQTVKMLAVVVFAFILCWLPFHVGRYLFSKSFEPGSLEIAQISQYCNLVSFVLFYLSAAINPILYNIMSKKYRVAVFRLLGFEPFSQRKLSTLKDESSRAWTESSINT

Row | SMILES | Activity [1] | Activity (Rattus norvegicus [2]) | Activity (Rattus norvegicus [3]) | Activity (Rattus norvegicus [4]) | Activity (Rattus norvegicus [5]) | EC50 [6] | Activity (Rattus norvegicus [7]) | IC50 [8] | Kb [9] | Activity (Rattus norvegicus [10]) | Activity (Rattus norvegicus [11]) | Activity (Rattus norvegicus [12])
1 | COc1ccc(Cn2c(CCc3ccccc3)nnc2[C@@H](Cc2c[nH]c3ccccc23)NC(=O)C2CCCCN2)cc1 (single isomer, unassigned) | 3% | 0.01 g | 0.06 g | 0.01 g | 0.56 g |  |  |  |  |  |  | 
2 | COc1ccc(Cn2c(CCc3ccccc3)nnc2[C@@H](Cc2c[nH]c3ccccc23)NC(=O)[C@@H]2CCCNC2)cc1 | 89% |  |  |  |  | 36 nM |  |  |  |  |  | 
3 | COc1ccc(Cn2c(CCc3ccccc3)nnc2[C@@H](Cc2c[nH]c3ccccc23)NC(=O)[C@H]2CCCCN2)cc1 | 7% | 0.01 g | 0.85 g | 0.01 g | 1.07 g |  | 6.09 ng/mL |  |  |  |  | 
4 | COc1ccc(Cn2c(CCc3ccccc3)nnc2[C@@H](Cc2c[nH]c3ccccc23)NC(=O)[C@@H]2CCCCN2)c(OC)c1 | 0% |  |  |  |  |  |  | 134 nM |  |  |  | 
5 | O=C(N[C@H](Cc1c[nH]c2ccccc12)c1nnc(CCc2c[nH]c3ccccc23)n1-c1ccccc1)C1CCNCC1 | 100% |  |  |  |  | 2.3 nM |  |  |  |  |  | 
6 | COc1ccc(Cn2c(CCc3c[nH]c4ccccc34)nnc2[C@@H](Cc2c[nH]c3ccccc23)NC(=O)[C@H]2CCCNC2)c(OC)c1 | 48% | 0.01 g | 0.33 g | 0.01 g | 0.65 g | 5.3 nM |  | 6.5 nM |  |  |  | 
7 | CCc1ccc(-n2c(CCc3c[nH]c4ccccc34)nnc2[C@@H](Cc2c[nH]c3ccccc23)NC(=O)C2CCNCC2)cc1 | 100% |  |  |  |  | 15 nM |  | 96 nM |  |  |  | 
8 | COc1ccc(-n2c(CCc3ccccc3)nnc2[C@@H](Cc2c[nH]c3ccccc23)NC(=O)CN)c(OC)c1 | 27% |  |  |  |  |  |  | > 1000 nM |  |  |  | 
9 | CCc1ccc(-n2c(CCc3c[nH]c4ccccc34)nnc2[C@@H](Cc2c[nH]c3ccccc23)NC(=O)[C@@H]2CCCN2)cc1 | 5% |  |  |  |  |  |  | 350 nM |  |  |  | 
10 | COc1ccc(Cn2c(CCc3c[nH]c4ccccc34)nnc2[C@@H](Cc2c[nH]c3ccccc23)NC(=O)C(C)(C)N)cc1 | 9% |  |  |  |  |  |  |  | 4 nM |  |  | 
11 | Cc1ncccc1-n1c(CCc2ccccc2)nnc1[C@@H](Cc1c[nH]c2ccccc12)NC(=O)C1CCNCC1 | 78% |  |  |  |  |  |  | > 1000 nM |  |  |  | 
12 | NCC(=O)N[C@H](Cc1c[nH]c2ccccc12)c1nnc(CCc2ccccc2)n1-c1ccccc1 | 7% |  |  |  |  |  |  | > 1000 nM |  |  |  | 
13 | COc1ccc(Cn2c(CCc3ccccc3)nnc2[C@@H](Cc2c[nH]c3ccccc23)NC(=O)CN)cc1 | 0% | 0.01 g | 0.01 g | 0.04 g | 0.28 g |  | 9.85 ng/mL |  |  | 0.63 g | 0.56 g | 0.36 g
14 | O=C(N[C@H](Cc1c[nH]c2ccccc12)c1nnc(CCc2c[nH]c3ccccc23)n1Cc1ccccc1)[C@H]1CCCNC1 | 50% | 0.52 g | 0.16 g | 0.6 g | 0.62 g | 9.9 nM |  | 13 nM |  |  |  | 
15 | COc1ccc(Cn2c(CCC3C=Nc4ccccc43)nnc2[C@@H](Cc2c[nH]c3ccccc23)NC(=O)CN)cc1 (stereo partly drawn) | 2% |  |  |  |  |  |  | 138 nM |  |  |  | 
16 | CCc1ccc(Cn2c(CCc3ccccc3)nnc2[C@@H](Cc2c[nH]c3ccccc23)NC(=O)C2CCNCC2)cc1 | 101% | 0.03 g | 1.4 g | 0.35 g | 1.66 g | 7.7 nM |  |  |  |  |  | 
17 | COc1ccc(Cn2c(CCc3ccccc3)nnc2[C@@H](Cc2c[nH]c3ccccc23)NC(=O)CN)c(OC)c1 | 0% | 0.01 g | 1.26 g | 0.08 g | 1.48 g |  |  | 154 nM |  |  |  | 

Row | SMILES | Activity [1] | Activity (Rattus norvegicus [2]) | Activity (Rattus norvegicus [3]) | Activity (Rattus norvegicus [4]) | Activity (Rattus norvegicus [5]) | EC50 [6] | Activity (Rattus norvegicus [7]) | IC50 [8] | Kb [9] | Activity (Rattus norvegicus [10]) | Activity (Rattus norvegicus [11]) | Activity (Rattus norvegicus [12])
18 | COc1ccc(Cn2c(CCc3c[nH]c4ccccc34)nnc2[C@@H](Cc2c[nH]c3ccccc23)NC(=O)C2CCNCC2)cc1 | 93% | 0.01 g | 0.4 g | 0.37 g | 1.05 g | 3 nM |  |  |  |  |  | 
19 | COc1ccc(Cn2c(CCc3c[nH]c4ccccc34)nnc2[C@@H](Cc2c[nH]c3ccccc23)NC(=O)[C@H]2CCCNC2)cc1 | 111% | 0.01 g | 0.62 g | 0.06 g | 0.76 g | 2.5 nM |  |  |  |  |  | 
20 | CCc1ccc(Cn2c(CCc3ccccc3)nnc2[C@@H](Cc2c[nH]c3ccccc23)NC(=O)[C@H]2CCCNC2)cc1 | 11% |  |  |  |  |  |  | 130 nM |  |  |  | 
21 | COc1ccc(Cn2c(CCc3c[nH]c4ccccc34)nnc2[C@@H](Cc2c[nH]c3ccccc23)NC(=O)[C@@H]2CCCN2)c(OC)c1 | 0% |  |  |  |  |  |  | 5.6 nM | 11 nM |  |  | 
22 | CCc1ccc(Cn2c(CCc3ccccc3)nnc2[C@@H](Cc2c[nH]c3ccccc23)NC(=O)CN)cc1 | 0% | 0.01 g | 0.79 g | 0.03 g | 0.81 g |  |  | 759 nM |  |  |  | 
23 | COc1ccc(Cn2c(CCc3c[nH]c4ccccc34)nnc2[C@@H](Cc2c[nH]c3ccccc23)NC(=O)CN)c(OC)c1 | 0% | 0.01 g | 0.39 g | 0.01 g | 0.74 g |  |  |  | 27 nM |  |  | 
24 | COc1ccc(Cn2c(CCc3c[nH]c4ccccc34)nnc2[C@@H](Cc2c[nH]c3ccccc23)NC(=O)[C@H]2CCCCN2)cc1 | 0% | 0.04 g | 1.25 g | 0.06 g | 1.68 g |  |  |  | 8 nM |  |  | 
25 | COc1ccc(Cn2c(CCc3c[nH]c4ccccc34)nnc2[C@@H](Cc2c[nH]c3ccccc23)NC(=O)C2CCNCC2)c(OC)c1 | 77% | 0.01 g | 0.11 g | 0.01 g | 0.86 g | 0.6 nM |  |  |  |  |  | 
26 | COc1ccc(Cn2c(CCc3c[nH]c4ccccc34)nnc2[C@@H](Cc2c[nH]c3ccccc23)NC(=O)[C@@H]2CCCN2)cc1 | 2% | 0.05 g | 0.44 g | 0.2 g | 0.48 g |  |  |  | 6 nM |  |  | 
27 | COc1ccc(Cn2c(CCc3ccccc3)nnc2[C@@H](Cc2c[nH]c3ccccc23)NC(=O)[C@@H]2C[C@@H](O)CN2)cc1 | 87% | 0.01 g | 0.02 g | 0.01 g | 0.35 g |  |  | 173 nM |  |  |  | 
28 | COc1ccc(Cn2c(CCc3ccccc3)nnc2[C@@H](Cc2c[nH]c3ccccc23)NCCN)c(OC)c1 | 59% |  |  |  |  | 279 nM |  |  |  |  |  | 
29 | COc1ccc(Cn2c(CCc3c[nH]c4ccccc34)nnc2[C@@H](Cc2c[nH]c3ccccc23)NC(=O)[C@H]2CCCN2)cc1 | 7% | 0.01 g | 0.05 g | 0.03 g | 0.36 g |  |  |  | 7 nM | 0.17 g | 0.15 g | 0.58 g
30 | O=C(N[C@H](Cc1c[nH]c2ccccc12)c1nnc(CCc2c[nH]c3ccccc23)n1Cc1ccccc1)C1CCNCC1 | 75% | 0.01 g | 0.38 g | 0.11 g | 0.6 g | 5.4 nM |  | 24 nM |  |  |  | 
31 | CC(C)(N)C(=O)N[C@H](Cc1c[nH]c2ccccc12)c1nnc(CCc2c[nH]c3ccccc23)n1Cc1ccccc1 | 73% |  |  |  |  |  |  |  |  |  |  | 
32 | CCc1ccc(-n2c(CCc3c[nH]c4ccccc34)nnc2[C@@H](Cc2c[nH]c3ccccc23)NC(=O)CN)cc1 | 4% |  |  |  |  |  |  | > 1000 nM |  |  |  | 
33 | COc1ccc(Cn2c(CCc3ccccc3)nnc2[C@@H](Cc2c[nH]c3ccccc23)NC(=O)[C@H]2CCCNC2)cc1 | 20% |  |  |  |  |  |  |  | 10 nM |  |  | 
